ASAP1 GAP inh – inhibitors of human ASAP1 ArfGAP activity. hit rate 0.19% among 360,000. ASAP1-stimulated ARF1 GTP hydrolysis, GDP FP detection. Q9ULH1. inhibition, % at 16.5 µM; in the data active = inhibition above about 25%;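 also: 0% = vehicle with enzyme and substrate and 100% = no enzyme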
Target sequence (Q9ULH1 325-724 limits assumed): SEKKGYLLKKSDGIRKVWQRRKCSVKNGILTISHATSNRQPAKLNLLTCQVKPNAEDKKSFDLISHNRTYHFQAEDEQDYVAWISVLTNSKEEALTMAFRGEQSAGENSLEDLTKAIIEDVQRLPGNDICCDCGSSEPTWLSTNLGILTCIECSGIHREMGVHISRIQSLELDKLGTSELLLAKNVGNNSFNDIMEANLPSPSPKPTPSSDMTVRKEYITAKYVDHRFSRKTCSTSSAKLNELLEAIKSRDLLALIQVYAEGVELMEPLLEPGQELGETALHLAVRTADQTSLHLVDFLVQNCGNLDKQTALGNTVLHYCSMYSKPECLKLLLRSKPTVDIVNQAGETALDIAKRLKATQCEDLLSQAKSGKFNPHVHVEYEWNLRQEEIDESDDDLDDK
FGF22 binding – shifts melting point of recombinant human FGF22. Q9HCT0. recombinant FGF22 thermal shift, SYPRO orange fluorescence; percent of sucrose octasulfate shift, DMSO zero. activity (Tm shift, normalised), % at 9.99 µM. hit rate 1.5% among 340,000. AID 651658;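 active = mean Tm shift, scaled 0 neutral to 100 positive control, at about 1.3% or above, every replicate too, limit read from the data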
ARFGAP1 inhibitor – rat ARFGAP1 inhibition. Q62848. Arfgap1-stimulated ARF1 GTP hydrolysis, GDP FP detection. inhibition, % at 16.5 µM. hit rate 0.26% among 360,000. AID 651572;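 active = inhibition above a per-plate limit, mean inhibition of low control wells plus 3 SD, cut at about 25% in these data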;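 also: 0% = DMSO wells with enzyme and 100% = wells lacking Arfgap1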
Target sequence (Q62848 1-136 limits assumed): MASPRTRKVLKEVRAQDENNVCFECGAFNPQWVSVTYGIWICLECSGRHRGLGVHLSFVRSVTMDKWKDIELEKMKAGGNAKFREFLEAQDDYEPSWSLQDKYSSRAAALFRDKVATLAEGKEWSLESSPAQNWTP
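Material: rat Arfgap1 catalytic domain, aa 1-136; also added: human ARF1(Δ1-17)-GTP substrate; compound dosing: one concentration, 16.5 µM, DMSO 1.26%; incubation: GTP hydrolysis reaction 2 h at 25 °C; measured by: Tracer-displacement fluorescence polarization with EDTA stop, 620/688 nm; evaluation: % inhibition from polarization; repeats: one replicate per compound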
Efflux pump mplx – inhibitors of Candida antifungal efflux pumps expressed in yeast. S. cerevisiae Candida pump triplex, Nile Red efflux. inhibition, % at 10 µM. hit rate 0.44% among 330,000;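 active = plate passing quality check with inhibition over a set limit, or well fluorescence over plate mean plus 4 SD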;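 also: Nile Red retained in pooled yeast measured as flow cytometry median fluorescence; 0% = buffer negative control and 100% = Enniatin B positive control; higher means more Nile Red kept so more efflux inhibition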
Rtt109 HAT inh – inhibitors of Candida albicans Rtt109/Vps75 histone acetyltransferase | Q5AAJ8 | purified Rtt109/Vps75, ThioGlo CoA-SH fluorescence, 4 h | inhibition, % at 34.9 µM | hit rate 0.16% among 330,000;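 active = inhibition of at least 50% in every replicate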
Starred values were filed as active, the others as inactive; ! = not active in a repeat. Most compounds without a hit are left out; they make up all but 1.9% or so of the library.

`COc1cccc(-c2nn(-c3ccccc3)cc2CN(C)C(C)c2ccncn2)c1` (configuration not stated) gave ASAP1 GAP inh 3, FGF22 binding 0, ARFGAP1 inhibitor -6, Efflux pump mplx 0 and Rtt109 HAT inh 0.
For Cc1cc(C)nc(NS(=O)(=O)c2ccc(NC(=O)c3ccc(S(=O)(=O)N(C)C)cc3)cc2)n1 the results were ASAP1 GAP inh -8, FGF22 binding 0, ARFGAP1 inhibitor -6, Efflux pump mplx 0 and Rtt109 HAT inh 6.
For Cc1cc(N2C(=O)C=CC2=O)c([N+](=O)[O-])cc1C the results were Efflux pump mplx 1 and Rtt109 HAT inh 116*.
Screening Cn1c(=O)c([N+](=O)[O-])c(NCC2CCCO2)c2ccccc21 (configuration not stated) returned ASAP1 GAP inh 4, FGF22 binding 0, ARFGAP1 inhibitor 3, Efflux pump mplx 0 and Rtt109 HAT inh 6.
Screening COC(=O)c1ccc(CSc2ccc3nnc(-c4ccccn4)n3n2)o1 returned ASAP1 GAP inh 6, FGF22 binding 0, ARFGAP1 inhibitor -4, Efflux pump mplx 0 and Rtt109 HAT inh -8.
Screening CCOc1ccc(S(=O)(=O)NCCCN2CCCC2=O)cc1 returned ASAP1 GAP inh -2, FGF22 binding 0, ARFGAP1 inhibitor -1, Efflux pump mplx 0 and Rtt109 HAT inh -8.
CNc1cccc(-c2ccc(C(C)=O)s2)n1 was read as ASAP1 GAP inh -7, FGF22 binding 0 and ARFGAP1 inhibitor 7.
Screening CCOC(=O)c1c(C)n(-c2ccc(C)cc2)c2ccc(OCC(O)CNCC3CCCO3)cc12 (configuration not stated) returned Efflux pump mplx 0 and Rtt109 HAT inh 64*.
`CCOC(=O)c1cccc(N2C(=O)Nc3ccccc3N2O)c1` gave ASAP1 GAP inh -2, ARFGAP1 inhibitor 3 and Efflux pump mplx 0.
For O=C(OCC(=O)N1CCN(Cc2ccccc2)CC1)c1ccc(Cl)cc1 the results were ASAP1 GAP inh 3, FGF22 binding 44*, ARFGAP1 inhibitor -4, Efflux pump mplx 0 and Rtt109 HAT inh -1.
CC(=O)Nc1cccc(NC(=S)Nc2ccc(F)cc2F)c1 was read as ASAP1 GAP inh 0, FGF22 binding 43*, ARFGAP1 inhibitor -3, Efflux pump mplx 0 and Rtt109 HAT inh 3.
`Cc1[nH]c2ccc(F)cc2c1CCN(Cc1ccco1)C(=S)NC(C)(C)C` gave ASAP1 GAP inh -4, FGF22 binding 43*, ARFGAP1 inhibitor 6, Efflux pump mplx 0 and Rtt109 HAT inh 5.
`COc1ccc(NC(=O)N(C)C[C@H]2Oc3ccc(NC(=O)CCN4CCOCC4)cc3C(=O)N([C@H](C)CO)C[C@H]2C)cc1` gave FGF22 binding 0.
`COc1cccc(Nc2nc3cc(OC)ccc3cc2C#N)c1` gave ASAP1 GAP inh 9, FGF22 binding 0, ARFGAP1 inhibitor 3, Efflux pump mplx 0 and Rtt109 HAT inh -23.
CCN(C(=S)NCc1ccccc1)c1ccccc1 was read as ASAP1 GAP inh -12, FGF22 binding 0, ARFGAP1 inhibitor -4, Efflux pump mplx 0 and Rtt109 HAT inh 1.
For CCCNS(=O)(=O)c1ccc(CCC(=O)NCCc2ccc(OC)c(OC)c2)cc1 the results were ASAP1 GAP inh -7, FGF22 binding 44*, ARFGAP1 inhibitor 3, Efflux pump mplx 0 and Rtt109 HAT inh 2.
For C/C(=N\NC(=O)c1cccc(N/N=C(\C)c2ccco2)c1)c1ccco1 the results were ASAP1 GAP inh 6, FGF22 binding 0, ARFGAP1 inhibitor 4 and Rtt109 HAT inh -2.
Cc1ccc(CNC(=O)C(=O)NCCC2CCCCN2S(=O)(=O)c2cccs2)cc1 (configuration not stated) was read as ASAP1 GAP inh -4, FGF22 binding 0, ARFGAP1 inhibitor 9, Efflux pump mplx 0 and Rtt109 HAT inh 11.
For CCCCCCCCCCCCCCCC[n+]1cccc(C(=O)N(CC)CC)c1 the results were ASAP1 GAP inh -9, FGF22 binding 0, ARFGAP1 inhibitor -14, Efflux pump mplx 3 and Rtt109 HAT inh 74*!.
O=C(COC(=O)Cc1ccc(Cl)cc1)NCc1ccc(F)cc1 was read as ASAP1 GAP inh 6, FGF22 binding 0, ARFGAP1 inhibitor -1, Efflux pump mplx 0 and Rtt109 HAT inh -1.
`COc1cc(COCC(O)CN2CCN(Cc3ccccc3)CC2)cc(OC)c1OC` (configuration not stated) gave ASAP1 GAP inh -14, FGF22 binding 44*, ARFGAP1 inhibitor 3, Efflux pump mplx 0 and Rtt109 HAT inh -3.
Screening Cc1nc(OCc2c(C)noc2C)c2ccccc2n1 returned ASAP1 GAP inh -4, FGF22 binding 43*, ARFGAP1 inhibitor 15, Efflux pump mplx 0 and Rtt109 HAT inh -3.
For CCOC(=O)/C(C)=N/NC(=O)c1ccc([N+](=O)[O-])cc1 the results were ASAP1 GAP inh 7, FGF22 binding 44*, ARFGAP1 inhibitor -1, Efflux pump mplx 0 and Rtt109 HAT inh -1.
Screening Cc1[nH]c2ccc(F)cc2c1CCN(Cc1cccnc1)C(=S)Nc1cccc(F)c1 returned ASAP1 GAP inh 8, FGF22 binding 44*, ARFGAP1 inhibitor 5, Efflux pump mplx 0 and Rtt109 HAT inh -6.
`CC1CCN(S(=O)(=O)c2ccc3c(c2)N(CC(=O)NCCCN2CC(C)CC(C)C2)C(=O)CS3)CC1` (configuration not stated) gave ASAP1 GAP inh 6, FGF22 binding 0, ARFGAP1 inhibitor -4, Efflux pump mplx 0 and Rtt109 HAT inh 5.
Screening Cc1c(C(=O)Nc2ccc(S(=O)(=O)N(C)C3CCN(C)CC3)cc2)oc2ccccc12 returned ASAP1 GAP inh -1, FGF22 binding 0, ARFGAP1 inhibitor 0, Efflux pump mplx 0 and Rtt109 HAT inh 26.
For NC(=O)[C@@H]1CCCN1Cc1nc(-c2ccc(C(F)(F)F)cc2)no1 the results were ASAP1 GAP inh -7, FGF22 binding 43*, ARFGAP1 inhibitor 0 and Efflux pump mplx 0.
COc1ccc(-c2[nH]ncc2-c2nc(C)cs2)c(O)c1 was read as ASAP1 GAP inh -10, FGF22 binding 1, ARFGAP1 inhibitor -2, Efflux pump mplx 0 and Rtt109 HAT inh 7.
`CC(=O)Nc1ccc(S(=O)(=O)NCC(=O)OCC(=O)NCc2ccc3c(c2)OCO3)cc1` gave ASAP1 GAP inh 21, FGF22 binding 44*, ARFGAP1 inhibitor 5, Efflux pump mplx 0 and Rtt109 HAT inh 2.
`C[C@@H]1CCCCO[C@H](CN(C)C(=O)Nc2ccc(C(F)(F)F)cc2)[C@H](C)CN([C@H](C)CO)C(=O)c2cc(NC(=O)CCC(F)(F)F)ccc2O1` gave FGF22 binding -1.
`O=C(c1ccc(S(=O)(=O)N2CCCCCC2)cc1)N1CCN(c2ccccn2)CC1` gave ASAP1 GAP inh 11, ARFGAP1 inhibitor -1, Efflux pump mplx 0 and Rtt109 HAT inh -6.
